Source: ChEMBL document CHEMBL1155387, “Substituted fused bicyclic pyrrolizinones as potent, orally bioavailable hNK1 antagonists” (Bioorg Med Chem Lett, 2010)
Values joined by “and” are separate entries in the source; they are usually repeats but may differ in a detail not shown here. Equal values may be shown once.

How the values were obtained:
Substance-P receptor [1] = target: T1, Substance-P receptor (Homo sapiens, UniProt P25103); assay: Displacement of [125I]substance P from human NK1 receptor expressed in CHO cells; assay type: cell-based
Procedure, shortened: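 Competition binding: [125I]-labelled substance P displaced from cloned human NK1 receptor expressed in CHO cells; IC50 reported as mean of n = 3.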

Substance-P receptor [2] = target: T1, Substance-P receptor; assay: Displacement of [125I]substance P from human NK1 receptor expressed in CHO cells in the presence of 50 percent human serum; assay type: cell-based
Substance-P receptor [3] = target: T1, Substance-P receptor; assay: Antagonist activity at human NK1 receptor expressed in CHO cells assessed as inhibition of substance P-induced inositol phosphate generation at 100 nM; assay type: functional, cell-based
Gerbillinae [4] = assay: Inhibition of GR-73632-induced foot tapping in gerbils at 3 mg/kg, iv after 24 hrs; assay type: functional; details: for inhibition in vivo at 3 mg/kg: Gerbillinae, iv, 24 h; for inhibition (INH): 3 mg/kg
Procedure, shortened: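 Gerbils dosed iv at 3 mg/kg; foot tapping induced by NK1 agonist GR73632 evaluated 24 h post-dose; percent inhibition of the tapping response.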

[5] = Displacement of diltiazem […] from calcium channel
Procedure, shortened: (§1)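 Ion-channel binding assay; IC50 values calculated for sodium channel and for calcium channel (diltiazem site).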

[6] = Inhibition of sodium channel; procedure, shortened: as §1
Gerbillinae [7] = assay: Inhibition of GR-73632-induced foot tapping in gerbils at 1 mg/kg, iv after 1 hr; assay type: functional
Procedure, shortened: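 Gerbils given 1 mg/kg iv; GR73632-induced foot tapping challenged 1 h after dosing; inhibition of tapping scored.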

T1 sequence (P25103 whole entry): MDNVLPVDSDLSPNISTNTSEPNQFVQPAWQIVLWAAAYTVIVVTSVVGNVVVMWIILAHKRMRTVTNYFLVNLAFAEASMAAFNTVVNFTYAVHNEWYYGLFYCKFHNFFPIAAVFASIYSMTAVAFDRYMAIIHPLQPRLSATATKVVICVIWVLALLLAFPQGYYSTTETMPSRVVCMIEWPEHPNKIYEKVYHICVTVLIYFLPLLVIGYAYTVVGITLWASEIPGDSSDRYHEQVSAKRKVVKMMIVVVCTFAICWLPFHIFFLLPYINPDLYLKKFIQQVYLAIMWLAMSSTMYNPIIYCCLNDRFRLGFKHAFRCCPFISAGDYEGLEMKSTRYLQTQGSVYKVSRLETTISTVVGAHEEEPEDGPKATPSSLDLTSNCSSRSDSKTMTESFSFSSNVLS

| SMILES | IC50 (Substance-P receptor [1]) | IC50 (Substance-P receptor [2]) | inhibition of substance P-induced inositol phosphate generation (Substance-P receptor [3]) | inhibition in vivo at 3 mg/kg (Gerbillinae [4]) [%] | IC50 [5] | IC50 [6] | inhibition in vivo at 1 mg/kg (Gerbillinae [7]) [%] | inhibition (INH) (Gerbillinae [4]) [%] |
| --- | --- | --- | --- | --- | --- | --- | --- | --- |
| C[C@@H](O[C@H]1CN2C(=O)C(NCc3ccn[nH]3)C[C@H]2[C@@H]1c1ccc(F)cc1)c1cc(C(F)(F)F)cc(C(F)(F)F)c1 (stereo not given in full) | 0.06 nM | 0.9 nM | 55% | 92 | 598 nM | 1470 nM |  |  |
| C[C@@H](O[C@H]1CN2C(=O)C(NCc3nn[nH]c3CN(C)C)C[C@H]2[C@@H]1c1ccc(F)cc1)c1cc(C(F)(F)F)cc(C(F)(F)F)c1 (stereo not given in full) | 0.13 nM | 1.4 nM | 40% |  | 301 nM | 2410 nM | 88 |  |
| C[C@@H](O[C@H]1CN2C(=O)CC(NCc3ccn[nH]3)[C@H]2[C@@H]1c1ccc(F)cc1)c1cc(C(F)(F)F)cc(C(F)(F)F)c1 (stereo not given in full) | 0.13 nM | 1.83 nM | 68% | 94 | 2390 nM | 2970 nM |  |  |
| C[C@@H](O[C@H]1CN2C(=O)CC(n3cnnc3)[C@H]2[C@@H]1c1ccc(F)cc1)c1cc(C(F)(F)F)cc(C(F)(F)F)c1 (stereo not given in full) | 0.07 nM | 0.83 nM | 52% |  | > 10000 nM | 7820 nM | 0 |  |
| C[C@@H](O[C@H]1CN2C(=O)CC(C)(N)[C@H]2[C@@H]1c1ccc(F)cc1)c1cc(C(F)(F)F)cc(C(F)(F)F)c1 (stereo not given in full) | 0.08 nM | 0.42 nM | 45% | 100 | 767 nM | 1400 nM |  |  |
| C[C@@H](O[C@H]1CN2C(=O)C(n3cnnc3)C[C@H]2[C@@H]1c1ccc(F)cc1)c1cc(C(F)(F)F)cc(C(F)(F)F)c1 (single isomer, unassigned) [listing 1 of 2 here] | 0.05 nM | 1.8 nM |  |  |  | 5320 nM | 0 |  |
| C[C@@H](O[C@H]1CN2C(=O)C(C)(O)C[C@H]2[C@@H]1c1ccc(F)cc1)c1cc(C(F)(F)F)cc(C(F)(F)F)c1 (single isomer, unassigned) [listing 1 of 2 here] | 0.09 nM | 2.5 nM |  | 98 | 1870 nM | 4820 nM |  |  |
| C[C@@H](O[C@H]1CN2C(=O)C(O)C[C@H]2[C@@H]1c1ccc(F)cc1)c1cc(C(F)(F)F)cc(C(F)(F)F)c1 (single isomer, unassigned) [listing 1 of 2 here] | 0.14 nM | 5.6 nM |  | 95 | 8060 nM | 5140 nM |  |  |
| C[C@@H](O[C@H]1CN2C(=O)C(C)(O)C[C@H]2[C@@H]1c1ccc(F)cc1)c1cc(C(F)(F)F)cc(C(F)(F)F)c1 (single isomer, unassigned) [listing 2 of 2 here] |  |  | 70% |  |  |  |  |  |
| C[C@@H](O[C@H]1CN2C(=O)C(O)C[C@H]2[C@@H]1c1ccc(F)cc1)c1cc(C(F)(F)F)cc(C(F)(F)F)c1 (single isomer, unassigned) [listing 2 of 2 here] |  |  | 90% |  |  |  |  |  |
| C[C@@H](O[C@H]1CN2C(=O)C(n3cnnc3)C[C@H]2[C@@H]1c1ccc(F)cc1)c1cc(C(F)(F)F)cc(C(F)(F)F)c1 (single isomer, unassigned) [listing 2 of 2 here] |  |  | 74% |  |  |  |  |  |
| C[C@@H](O[C@H]1CN2C(=O)CC(O)[C@H]2[C@@H]1c1ccc(F)cc1)c1cc(C(F)(F)F)cc(C(F)(F)F)c1 (single isomer, unassigned; 18a) [listing 1 of 2 here] | 0.08 nM | 2.1 nM |  | 100 | 2380 nM | 1990 nM |  |  |
| C[C@@H](O[C@H]1CN2C(=O)CC(O)[C@H]2[C@@H]1c1ccc(F)cc1)c1cc(C(F)(F)F)cc(C(F)(F)F)c1 (single isomer, unassigned; 18a) [listing 2 of 2 here] |  |  | 65% |  |  |  |  |  |
| C[C@@H](O[C@H]1CN2C(=O)CC(O)[C@H]2[C@@H]1c1ccc(F)cc1)c1cc(C(F)(F)F)cc(C(F)(F)F)c1 (single isomer, unassigned; 18b) [listing 1 of 2 here] | 0.07 nM | 2.7 nM |  |  |  |  |  |  |
| C[C@@H](O[C@H]1CN2C(=O)CC(O)[C@H]2[C@@H]1c1ccc(F)cc1)c1cc(C(F)(F)F)cc(C(F)(F)F)c1 (single isomer, unassigned; 18b) [listing 2 of 2 here] |  |  | 79% |  |  |  |  |  |
| C[C@@H](O[C@H]1CN2C(=O)C(O)C[C@H]2[C@@H]1c1ccc(F)cc1)c1cc(C(F)(F)F)cc(C(F)(F)F)c1 (stereo in doubt; 2b) |  |  | 60% |  |  |  |  |  |

| SMILES | IC50 (Substance-P receptor [1]) | IC50 (Substance-P receptor [2]) | inhibition of substance P-induced inositol phosphate generation (Substance-P receptor [3]) | inhibition in vivo at 3 mg/kg (Gerbillinae [4]) [%] | IC50 [5] | IC50 [6] | inhibition in vivo at 1 mg/kg (Gerbillinae [7]) [%] | inhibition (INH) (Gerbillinae [4]) [%] |
| --- | --- | --- | --- | --- | --- | --- | --- | --- |
| C[C@@H](O[C@H]1CN2C(=O)C(N)C[C@H]2[C@@H]1c1ccc(F)cc1)c1cc(C(F)(F)F)cc(C(F)(F)F)c1 (stereo in doubt; 3a) [listing 1 of 2 here] | 0.27 nM | 2.1 nM |  | 99 | 98 nM | 2820 nM |  |  |
| C[C@@H](O[C@H]1CN2C(=O)C(N)C[C@H]2[C@@H]1c1ccc(F)cc1)c1cc(C(F)(F)F)cc(C(F)(F)F)c1 (stereo in doubt; 3a) [listing 2 of 2 here] |  |  | 92% |  |  |  |  |  |
| C[C@@H](O[C@H]1CN2C(=O)C(N)C[C@H]2[C@@H]1c1ccc(F)cc1)c1cc(C(F)(F)F)cc(C(F)(F)F)c1 (stereo in doubt; 3b) [listing 1 of 2 here] | 0.06 nM | 0.38 nM |  |  | 214 nM | 239 nM |  | 100 |
| C[C@@H](O[C@H]1CN2C(=O)C(N)C[C@H]2[C@@H]1c1ccc(F)cc1)c1cc(C(F)(F)F)cc(C(F)(F)F)c1 (stereo in doubt; 3b) [listing 2 of 2 here] |  |  | 59% |  |  |  |  |  |
| C[C@@H](O[C@H]1CN2C(=O)C(C)(O)C[C@H]2[C@@H]1c1ccc(F)cc1)c1cc(C(F)(F)F)cc(C(F)(F)F)c1 (stereo in doubt; 5b) [listing 1 of 2 here] | 0.04 nM | 0.8 nM |  |  | 2180 nM | 3200 nM |  | 100 |
| C[C@@H](O[C@H]1CN2C(=O)C(C)(O)C[C@H]2[C@@H]1c1ccc(F)cc1)c1cc(C(F)(F)F)cc(C(F)(F)F)c1 (stereo in doubt; 5b) [listing 2 of 2 here] |  |  | 45% |  |  |  |  |  |
| C[C@@H](O[C@H]1CN2C(=O)CC(N)[C@H]2[C@@H]1c1ccc(F)cc1)c1cc(C(F)(F)F)cc(C(F)(F)F)c1 (stereo in doubt; 15a) |  |  | 75% |  |  |  |  |  |
| C[C@@H](O[C@H]1CN2C(=O)CC(N)[C@H]2[C@@H]1c1ccc(F)cc1)c1cc(C(F)(F)F)cc(C(F)(F)F)c1 (stereo in doubt; 15b) [listing 1 of 2 here] | 0.08 nM and 0.11 nM | 0.77 nM and 1.8 nM |  |  | 1560 nM and 1360 nM | 4980 nM and 558 nM |  |  |
| C[C@@H](O[C@H]1CN2C(=O)CC(N)[C@H]2[C@@H]1c1ccc(F)cc1)c1cc(C(F)(F)F)cc(C(F)(F)F)c1 (stereo in doubt; 15b) [listing 2 of 2 here] |  |  | 87% and 63% |  |  |  |  |  |
| C[C@@H](O[C@H]1CN2C(=O)CC(C)(O)[C@H]2[C@@H]1c1ccc(F)cc1)c1cc(C(F)(F)F)cc(C(F)(F)F)c1 (stereo in doubt; 20a) [listing 1 of 2 here] | 0.07 nM | 1.1 nM |  | 96 | 2210 nM | 2210 nM |  |  |
| C[C@@H](O[C@H]1CN2C(=O)CC(C)(O)[C@H]2[C@@H]1c1ccc(F)cc1)c1cc(C(F)(F)F)cc(C(F)(F)F)c1 (stereo in doubt; 20a) [listing 2 of 2 here] |  |  | 28% |  |  |  |  |  |
| C[C@@H](O[C@H]1CN2C(=O)CC(C)(O)[C@H]2[C@@H]1c1ccc(F)cc1)c1cc(C(F)(F)F)cc(C(F)(F)F)c1 (stereo in doubt; 20b) [listing 1 of 2 here] | 0.06 nM | 2.6 nM |  |  |  |  |  |  |
| C[C@@H](O[C@H]1CN2C(=O)CC(C)(O)[C@H]2[C@@H]1c1ccc(F)cc1)c1cc(C(F)(F)F)cc(C(F)(F)F)c1 (stereo in doubt; 20b) [listing 2 of 2 here] |  |  | 57% |  |  |  |  |  |
| C[C@@H](O[C@H]1CN2C(=O)C(n3cnnc3)C[C@H]2[C@@H]1c1ccc(F)cc1)c1cc(C(F)(F)F)cc(C(F)(F)F)c1 (stereo in doubt; 21a) [listing 1 of 2 here] | 0.07 nM | 1.9 nM |  |  | > 10000 nM | > 10000 nM |  |  |
| C[C@@H](O[C@H]1CN2C(=O)C(n3cnnc3)C[C@H]2[C@@H]1c1ccc(F)cc1)c1cc(C(F)(F)F)cc(C(F)(F)F)c1 (stereo in doubt; 21a) [listing 2 of 2 here] |  |  | 81% |  |  |  |  |  |
